Laboratory results published in ChEMBL document CHEMBL5154895, “Mechanistic Studies and In Vivo Efficacy of an Oxadiazole-Containing Antibiotic” (J Med Chem, 2022).
In brackets after ≈: the same amount, converted by molar mass.

Tests used:
[1] = test system: Staphylococcus aureus; test: Antibacterial activity against Staphylococcus aureus ATCC 25923 assessed as inhibition of bacterial growth incubated for 18 to 20 hrs by broth microdilution method; assay type: functional; conditions: time 18-20 hrs
In short: (§1)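 Broth microdilution per CLSI. Inoculum at 0.5 McFarland, diluted in cation-adjusted Mueller Hinton broth to about 5 × 10^5 CFU/mL. Serial compound dilutions incubated aerobically at 37° C for 18–20 hours. MIC taken as the lowest concentration completely inhibiting visible growth.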

[2] = test system: Staphylococcus aureus; test: Antibacterial activity against Staphylococcus aureus MRSA ATCC 33592 assessed as inhibition of bacterial growth incubated for 18 to 20 hrs by broth microdilution method; assay type: functional; conditions: time 18-20 hrs; in short: as §1
[3] = In vivo antibacterial activity against methicillin-resistant Staphylococcus aureus USA300 infected Balb/c mouse model assessed as reduction in bacterial infection in skin wounds at 25 mg/kg , ip administered 2 days post infection once daily and measured after 5 days post compound treatment by histopathological analysis; set-up: scale not given: the % may be the effect or the level left; conditions: time 5 day
[4] = Toxicity in Balb/c mouse infected with methicillin-resistant Staphylococcus aureus USA300 assessed as chronic inflammatory response at 25 mg/kg, ip administered 2 days post infection twice daily and measured after 5 days post compound treatment by H and E staining based histopathological analysis; assay type: organism-based; conditions: in vivo, 120 h, time 5 day
[5] = Toxicity in Balb/c mouse infected with methicillin-resistant Staphylococcus aureus USA300 assessed as necrosis at 25 mg/kg, ip administered 2 days post infection twice daily and measured after 5 days post compound treatment by H and E staining based histopathological analysis; assay type: organism-based; conditions: in vivo, 120 h, time 5 day
[6] = Toxicity in Balb/c mouse infected with methicillin-resistant Staphylococcus aureus USA300 assessed as hemorrhage at 25 mg/kg, ip administered 2 days post infection twice daily and measured after 5 days post compound treatment by H and E staining based histopathological analysis; assay type: organism-based; conditions: in vivo, 120 h, time 5 day
[7] = In vivo antibacterial activity against methicillin-resistant Staphylococcus aureus USA300 infected in Balb/c mouse model assessed as reduction in bacterial infection in skin wounds administered topically twice daily 2 days post infection and measured after 5 days post compound treatment by CFU counting; set-up: scale not given: the % may be the effect or the level left; conditions: time 5 day
[8] = Toxicity in Balb/c mouse infected with methicillin-resistant Staphylococcus aureus USA300 assessed as chronic inflammatory response administered topically twice daily 2 days post infection and measured after 5 days post compound treatment by H and E staining based histopathological analysis; conditions: in vivo, topical_or_ocular, 120 h, time 5 day
In short: (§2)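 MRSA USA300-infected punch wounds in mice, n=5. Topical 2% agent or petroleum jelly vehicle twice daily from day 2 for 5 days. The left wound was formalin-fixed, cut into 4-μm sections and H&E-stained. Whole slides were scanned and assessed by a board-certified veterinary pathologist for necrosis, inflammation, haemorrhage and related features.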

[9] = Toxicity in Balb/c mouse infected with methicillin-resistant Staphylococcus aureus USA300 assessed as necrosis administered topically twice daily 2 days post infection and measured after 5 days post compound treatment by H and E staining based histopathological analysis; conditions: in vivo, topical_or_ocular, 120 h, time 5 day; in short: as §2
[10] = Toxicity in Balb/c mouse infected with methicillin-resistant Staphylococcus aureus USA300 assessed as hemorrhage administered topically twice daily 2 days post infection and measured after 5 days post compound treatment by H and E staining based histopathological analysis; conditions: in vivo, topical_or_ocular, 120 h, time 5 day; in short: as §2

| Compound | MIC [1] [µg/mL] | MIC [2] [µg/mL] | further results |
| --- | --- | --- | --- |
| C[C@@H]1C[C@H](C)CN(S(=O)(=O)c2ccc(C(=O)N(C)c3nnc(-c4ccc(C(F)(F)F)cc4)o3)cc2)C1 | > 64 | > 64 |  |
| O=C(Nc1nnc(-c2ccc(C(F)(F)F)cc2)o1)c1ccc(S(=O)(=O)N2C[C@@H]3CC[C@H]2C3)cc1 | 2 (≈ 4.06 µM) | 2 (≈ 4.06 µM) |  |
| CCC[C@@H]1C[C@@H](C(=O)N[C@@H]([C@H]2O[C@H](SC)[C@H](O)[C@@H](O)[C@H]2O)[C@H](C)Cl)N(C)C1 [CLINDAMYCIN] |  |  | Activity [3]: 93.4%; Activity [4]: Toxic; Activity [5]: Toxic; Activity [6]: Toxic |
| O=C(Nc1nnc(-c2ccc(C(F)(F)F)cc2)o1)c1ccc(S(=O)(=O)N2CCCC2)cc1 | 2 (≈ 4.29 µM) | 2 (≈ 4.29 µM) |  |
| O=C(Nc1nnc(-c2ccc(C(F)(F)F)cc2)o1)c1ccc(S(=O)(=O)NC2CC2)cc1 | 4 (≈ 8.84 µM) | 4 (≈ 8.84 µM) |  |
| CC1CCCCN1S(=O)(=O)c1ccc(C(=O)Nc2nnc(-c3ccc(C(F)(F)F)cc3)o2)cc1 (stereo unspecified) | 2 (≈ 4.04 µM) | 2 (≈ 4.04 µM) |  |
| O=C(Nc1nnc(-c2ccc(C(F)(F)F)cc2)o1)c1ccc(S(=O)(=O)N2CCCCC2)cc1 | 2 (≈ 4.16 µM) | 2 (≈ 4.16 µM) |  |
| CC1CCCN(S(=O)(=O)c2ccc(C(=O)Nc3nnc(-c4ccc(C(F)(F)F)cc4)o3)cc2)C1 (stereo unspecified) | 2 (≈ 4.04 µM) | 2 (≈ 4.04 µM) |  |
| CN(C)S(=O)(=O)c1ccc(C(=O)Nc2nnc(-c3ccc(C(F)(F)F)cc3)o2)cc1 | 16 (≈ 36.3 µM) | 16 (≈ 36.3 µM) |  |
| C/C(=C\C(=O)OCCCCCCCCC(=O)O)C[C@@H]1OC[C@H](C[C@@H]2O[C@H]2[C@@H](C)[C@H](C)O)[C@@H](O)[C@H]1O [MUPIROCIN] |  |  | Activity [7]: 98.8%; Activity [8]: Toxic; Activity [9]: Toxic; Activity [10]: Toxic |
| CC1CCN(S(=O)(=O)c2ccc(C(=O)Nc3nnc(-c4ccc(C(F)(F)F)cc4)o3)cc2)CC1 | 1 (≈ 2.02 µM) | 1 (≈ 2.02 µM) |  |
